Results published in ChEMBL document CHEMBL3272061, “Experiments of synthesis of dl-camptothecin. 4. Synthesis and antileukemic activity of dl-camptothecin analogues” (J Med Chem, 1976).
Calls of active or inactive are those of the source. The calls are words filed in the database; no cut-off is given here.

How the values were obtained:
[1] = test system: L1210; test: Antileukemic activity against mouse L1210 cells allografted in BDF1 mouse assessed as increase in life span of host at 20.8 umol/kg, ip relative to control; format: functional
Procedure, shortened: (§1)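 BDF1 mice, 5 weeks old, were inoculated ip with 5×10^5 L1210 cells; test groups had 4 males and 4 females, controls 5 males and 5 females. A single ip dose was given on the day after inoculation, as a suspension in vehicle for the insoluble compounds. Read-out was increase in life span over controls, with survivors past 30 days counted as 30 days.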

[2] = test system: L1210; test: Antileukemic activity against mouse L1210 cells allografted in BDF1 mouse assessed as increase in life span of host at 52.1 umol/kg, ip relative to control; format: functional; procedure, shortened: as §1
[3] = test system: L1210; test: Antileukemic activity against mouse L1210 cells allografted in BDF1 mouse assessed as host survival at 20.8 umol/kg, ip after 30 days; format: functional, organism-based
Procedure, shortened: (§2)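 BDF1 mice, 5 weeks old, were inoculated ip with 5×10^5 L1210 cells in 0.1 ml saline. Test groups were 4 male and 4 female mice; controls were 5 male and 5 female. Insoluble compounds were suspended in vehicle. Dosing was ip, either once on the day after inoculation or daily for 5 days. Read-out was increase in life span over controls. Mice alive beyond 30 days were counted as 30 days and scored as survivors.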

[4] = species: Mus musculus; test: Toxicity in mouse L1210 cells allografted BDF1 mouse; format: organism-based
[5] = Solubility of the compound; format: physicochemical
[6] = test system: L1210; test: Antileukemic activity against mouse L1210 cells allografted in BDF1 mouse assessed as increase in life span of host at 1 umol/kg, ip qd for 5 days relative to control; format: functional; conditions: 120 h; procedure, shortened: as §2
[7] = test system: L1210; test: Antileukemic activity against mouse L1210 cells allografted in BDF1 mouse assessed as increase in life span of host at 5 umol/kg, ip qd for 5 days relative to control; format: functional; conditions: 120 h
Procedure, shortened: (§3)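 BDF1 mice, 5 weeks old, were inoculated ip with 5×10^5 L1210 cells; test groups had 4 males and 4 females, controls 5 males and 5 females. Dosing was ip, five times over the 5 days after inoculation, as a suspension in vehicle for the insoluble compounds. Read-out was increase in life span over controls.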

[8] = test system: L1210; test: Antileukemic activity against mouse L1210 cells allografted in BDF1 mouse assessed as increase in life span of host at 12.5 umol/kg, ip qd for 5 days relative to control; format: functional; conditions: 120 h; procedure, shortened: as §2
[9] = test system: L1210; test: Antileukemic activity against mouse L1210 cells allografted in BDF1 mouse assessed as increase in life span of host at 25 umol/kg, ip qd for 5 days relative to control; format: functional; conditions: 120 h; procedure, shortened: as §3
[10] = test system: L1210; test: Antileukemic activity against mouse L1210 cells allografted in BDF1 mouse assessed as increase in life span of host at 1 umol/kg, sc qd for 5 days relative to control; format: functional; conditions: 120 h
[11] = test system: L1210; test: Antileukemic activity against mouse L1210 cells allografted in BDF1 mouse assessed as increase in life span of host at 5 umol/kg, sc qd for 5 days relative to control; format: functional; conditions: 120 h
[12] = test system: L1210; test: Antileukemic activity against mouse L1210 cells allografted in BDF1 mouse assessed as increase in life span of host at 25 umol/kg, sc qd for 5 days relative to control; format: functional; conditions: 120 h
[13] = test system: L1210; test: Antileukemic activity against mouse L1210 cells allografted in BDF1 mouse assessed as increase in life span of host at 5 umol/kg, po qd for 5 days relative to control; format: functional; conditions: 120 h
[14] = test system: L1210; test: Antileukemic activity against mouse L1210 cells allografted in BDF1 mouse assessed as increase in life span of host at 12.5 umol/kg, po qd for 5 days relative to control; format: functional; conditions: 120 h
[15] = test system: L1210; test: Antileukemic activity against mouse L1210 cells allografted in BDF1 mouse assessed as increase in life span of host at 25 umol/kg, po qd for 4 days relative to control; format: functional; conditions: 96 h
[16] = test system: L1210; test: Antileukemic activity against mouse L1210 cells allografted in BDF1 mouse assessed as increase in life span of host at 278 umol/kg, ip relative to control; format: functional; procedure, shortened: as §1
[17] = test system: L1210; test: Antileukemic activity against mouse L1210 cells allografted in BDF1 mouse assessed as increase in life span of host at 1.11 umol/kg, ip qd for 5 days relative to control; format: functional; conditions: 120 h; procedure, shortened: as §2
[18] = test system: L1210; test: Antileukemic activity against mouse L1210 cells allografted in BDF1 mouse assessed as increase in life span of host at 5.56 umol/kg, ip qd for 5 days relative to control; format: functional; conditions: 120 h; procedure, shortened: as §3
[19] = test system: L1210; test: Antileukemic activity against mouse L1210 cells allografted in BDF1 mouse assessed as increase in life span of host at 13.8 umol/kg, ip qd for 5 days relative to control; format: functional; conditions: 120 h; procedure, shortened: as §2
[20] = test system: L1210; test: Antileukemic activity against mouse L1210 cells allografted in BDF1 mouse assessed as increase in life span of host at 27.8 umol/kg, ip qd for 5 days relative to control; format: functional; conditions: 120 h; procedure, shortened: as §3
[21] = test system: L1210; test: Antileukemic activity against mouse L1210 cells allografted in BDF1 mouse assessed as increase in life span of host at 1.11 umol/kg, sc qd for 5 days relative to control; format: functional; conditions: 120 h
[22] = test system: L1210; test: Antileukemic activity against mouse L1210 cells allografted in BDF1 mouse assessed as increase in life span of host at 5.56 umol/kg, sc qd for 5 days relative to control; format: functional; conditions: 120 h
[23] = test system: L1210; test: Antileukemic activity against mouse L1210 cells allografted in BDF1 mouse assessed as increase in life span of host at 13.8 umol/kg, sc qd for 5 days relative to control; format: functional; conditions: 120 h
[24] = test system: L1210; test: Antileukemic activity against mouse L1210 cells allografted in BDF1 mouse assessed as increase in life span of host at 27.8 umol/kg, sc qd for 5 days relative to control; format: functional; conditions: 120 h
[25] = test system: L1210; test: Antileukemic activity against mouse L1210 cells allografted in BDF1 mouse assessed as increase in life span of host at 5.56 umol/kg, po qd for 4 days relative to control; format: functional; conditions: 96 h
[26] = test system: L1210; test: Antileukemic activity against mouse L1210 cells allografted in BDF1 mouse assessed as increase in life span of host at 13.8 umol/kg, po qd for 4 days relative to control; format: functional; conditions: 96 h
[27] = test system: L1210; test: Antileukemic activity against mouse L1210 cells allografted in BDF1 mouse assessed as increase in life span of host at 27.8 umol/kg, po qd for 4 days relative to control; format: functional; conditions: 96 h
[28] = test system: L1210; test: Antileukemic activity against mouse L1210 cells allografted in BDF1 mouse assessed as increase in life span of host at 5.56 umol/kg, ip relative to control; format: functional; procedure, shortened: as §1
[29] = test system: L1210; test: Antileukemic activity against mouse L1210 cells allografted in BDF1 mouse assessed as increase in life span of host at 27.8 umol/kg, ip relative to control; format: functional; procedure, shortened: as §1
[30] = test system: L1210; test: Antileukemic activity against mouse L1210 cells allografted in BDF1 mouse assessed as increase in life span of host at 69.4 umol/kg, ip relative to control; format: functional; procedure, shortened: as §1
[31] = test system: L1210; test: Antileukemic activity against mouse L1210 cells allografted in BDF1 mouse assessed as increase in life span of host at 139 umol/kg, ip relative to control; format: functional; procedure, shortened: as §2
[32] = test system: L1210; test: Antileukemic activity against mouse L1210 cells allografted in BDF1 mouse assessed as increase in life span of host at 5.21 umol/kg, ip relative to control; format: functional; procedure, shortened: as §1
[33] = test system: L1210; test: Antileukemic activity against mouse L1210 cells allografted in BDF1 mouse assessed as increase in life span of host at 22.8 umol/kg, ip relative to control; format: functional; procedure, shortened: as §1
[34] = test system: L1210; test: Antileukemic activity against mouse L1210 cells allografted in BDF1 mouse assessed as increase in life span of host at 57.1 umol/kg, ip relative to control; format: functional; procedure, shortened: as §1
[35] = test system: L1210; test: Antileukemic activity against mouse L1210 cells allografted in BDF1 mouse assessed as increase in life span of host at 4.17 umol/kg, ip relative to control; format: functional; procedure, shortened: as §1
[36] = test system: L1210; test: Antileukemic activity against mouse L1210 cells allografted in BDF1 mouse assessed as host survival at 22.8 umol/kg, ip after 30 days; format: functional, organism-based; procedure, shortened: as §2
[37] = test system: L1210; test: Antileukemic activity against mouse L1210 cells allografted in BDF1 mouse assessed as host survival at 57.1 umol/kg, ip after 30 days; format: functional, organism-based; procedure, shortened: as §2
[38] = test system: L1210; test: Antileukemic activity against mouse L1210 cells allografted in BDF1 mouse assessed as host survival at 4.17 umol/kg, ip after 30 days; format: functional, organism-based; procedure, shortened: as §2

What does the source list for `CCOCc1c(C(O)(CC(=O)OCC)C(=O)OCC)cc2n(c1=O)Cc1cc3ccccc3nc1-2` (stereo unspecified)?
ILS at 20.8 µmol/kg [1]: 55%; ILS at 52.1 µmol/kg [2]: > 170%; Activity [3]: inactive; Activity [4]: Toxic; solubility [5]: Insoluble

What does the source list for `C=CCC1(O)C(=O)OCc2c1cc1n(c2=O)Cc2cc3ccccc3nc2-1` (stereo unspecified)?
ILS at 1 µmol/kg [6]: -2%; ILS at 5 µmol/kg [7]: 13%; ILS at 12.5 µmol/kg [8]: 58%; ILS at 25 µmol/kg [9]: > 118%; ILS at 1 µmol/kg [10]: -2%; ILS at 5 µmol/kg [11]: 9%; ILS at 25 µmol/kg [12]: 72%; ILS at 5 µmol/kg [13]: 12%; ILS at 12.5 µmol/kg [14]: 40%; ILS at 25 µmol/kg [15]: 21%

What does the source list for `C=CCC1(O)C(=O)OCc2c1cc1n(c2=O)Cc2cc3ccccc3nc2-1` (racemic)?
Activity [4]: Toxic; solubility [5]: Insoluble; ILS at 278 µmol/kg [16]: -43%; ILS at 1.11 µmol/kg [17]: 14%; ILS at 5.56 µmol/kg [18]: 42%; ILS at 13.8 µmol/kg [19]: > 105%; ILS at 27.8 µmol/kg [20]: -13%; ILS at 1.11 µmol/kg [21]: -1%; ILS at 5.56 µmol/kg [22]: 4%; ILS at 13.8 µmol/kg [23]: 26%; ILS at 27.8 µmol/kg [24]: 51%; ILS at 5.56 µmol/kg [25]: 3%; ILS at 13.8 µmol/kg [26]: -1%; ILS at 27.8 µmol/kg [27]: -1%; ILS at 5.56 µmol/kg [28]: 16%; ILS at 27.8 µmol/kg [29]: 84%; ILS at 69.4 µmol/kg [30]: > 155%; ILS at 139 µmol/kg [31]: > 60%; ILS at 5.21 µmol/kg [32]: -5%

For `O=C(CC1(O)C(=O)OCc2c1cc1n(c2=O)Cc2cc3ccccc3nc2-1)c1ccccc1` (racemic), which ILS at 22.8 µmol/kg [33] is on record?
Its ILS at 22.8 µmol/kg is 10%.

What about the ILS at 57.1 µmol/kg [34] of the same compound?
The ILS at 57.1 µmol/kg was 21%.

What about the ILS at 4.17 µmol/kg [35] of the same compound?
Its ILS at 4.17 µmol/kg is 26%.

What about the Activity [36] of the same compound?
The Activity was “inactive”.

And the Activity [37]?
The Activity was “inactive”.

What about the Activity [38] of the same compound?
Its Activity is “inactive”.

And the solubility [5]?
Its solubility is “Insoluble”.
